Test results: ChEMBL document CHEMBL2034978, “Synthesis and evaluation of curcumin-related compounds for anticancer activity” (Eur J Med Chem, 2012)

Key:
Type in all cases: functional, cell-based
PC-3 = assay: Cytotoxicity against human PC3 cells after 72 hrs by MTT assay; conditions: PC-3, 72 h
Outline: (§1)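 Seeded at 0.2 × 10⁵ cells/ml, grown 24 h, then exposed 72 h to a range of concentrations (upper limit 30). MTT read-out: formazan dissolved in DMSO, absorbance at 540 nm, growth expressed as percent of DMSO-treated cells.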

PANC-1 = assay: Cytotoxicity against human PANC1 cells after 72 hrs by MTT assay; conditions: PANC-1, 72 h; outline: as §1
HT-29 = assay: Cytotoxicity against human HT-29 cells after 72 hrs by MTT assay; conditions: HT-29, 72 h; outline: as §1

SMILES	IC50 (PC-3) [µM]	IC50 (PANC-1) [µM]	IC50 (HT-29) [µM]
COc1cc(/C=C2\CC/C(=C\c3cc(OC)c(OC)c(OC)c3)C2=O)cc(OC)c1OC	16.4	18.8	12.7
O=C1/C(=C/c2ccc(O)cc2)CC/C1=C\c1ccc(O)cc1	22.9	> 30	21.4
O=C1/C(=C/c2ccc(Cl)cc2)CCC/C1=C\c1ccc(Cl)cc1	11.3	11.8	7.75
COc1ccc(/C=C/C(=O)/C=C/c2ccc(OC)c(OC)c2)cc1OC	2.98	3.39	2.17
COc1cc(/C=C2\CCC/C(=C\c3cc(OC)c(O)c(OC)c3)C2=O)cc(OC)c1O	4.14	2.63	2.7
COc1cc(/C=C2\CCC/C(=C\c3cc(OC)c(OC)c(OC)c3)C2=O)cc(OC)c1OC	6.17	9.66	4.23
O=C1/C(=C/c2ccc(Br)cc2)CC/C1=C\c1ccc(Br)cc1	> 30	25.3	19.9
COc1ccc(/C=C/C(=O)/C=C/c2ccc(OC)c(OC)c2OC)c(OC)c1OC	5.93	9.22	5.09
COc1cc(C=C2CSCC(=Cc3cc(OC)c(O)c(OC)c3)C2=O)cc(OC)c1O	1.13	2.2	1.73
O=C1/C(=C/c2cccnc2)CC/C1=C\c1cccnc1	6.97	6.22	5.54
COc1ccc(/C=C2\COC/C(=C\c3ccc(OC)cc3)C2=O)cc1	6.12	7.63	6.05
COc1ccc(/C=C2\CC/C(=C\c3ccc(OC)c(OC)c3)C2=O)cc1OC	9.3	13.7	13.5
COc1ccc(/C=C/C(=O)/C=C/c2ccc(OC)cc2)cc1	11.2	14	11.3
O=C1/C(=C/c2ccc(F)cc2)CNC/C1=C\c1ccc(F)cc1	2.87	3.15	3.26
O=C(/C=C/c1ccc(Br)cc1)/C=C/c1ccc(Br)cc1	23.1	20.8	14
COc1cc(/C=C2\CCC/C(=C\c3ccc(O)c(OC)c3)C2=O)ccc1O [CYCLOVALONE]	5.89	4.43	3.73
O=C1/C(=C/c2cccnc2)COC/C1=C\c1cccnc1	2.21	0.98	1.81
COc1cc(/C=C2\CC/C(=C\c3cc(OC)c(O)c(OC)c3)C2=O)cc(OC)c1O	9.98	9.63	7.8
O=C1/C(=C/c2ccccn2)CCC/C1=C\c1ccccn1	1.28	1.3	1.43
COc1ccc(C=C2CSCC(=Cc3ccc(OC)c(OC)c3OC)C2=O)c(OC)c1OC	3.78	4.71	2.89
O=C1/C(=C/c2ccc(Cl)cc2)CC/C1=C\c1ccc(Cl)cc1	25	23.2	15.9
COc1cc(/C=C/C(=O)/C=C/c2ccc(O)c(OC)c2)ccc1O	4.2	4.62	2.94
O=C1/C(=C/c2ccncc2)CSC/C1=C\c1ccncc1	0.7	1.14	1.29
COc1ccc(/C=C2\CCC/C(=C\c3ccc(OC)c(OC)c3OC)C2=O)c(OC)c1OC	8.22	11.6	7.14
O=C(/C=C/c1ccc(O)c(O)c1)/C=C/c1ccc(O)c(O)c1	8.99	13.4	9.02
COc1cc(/C=C2\CC/C(=C\c3ccc(O)c(OC)c3)C2=O)ccc1O	15.5	15.5	9.7
O=C1/C(=C/c2ccc(Br)cc2)CNC/C1=C\c1ccc(Br)cc1	1.95	2.06	4.13
O=C(/C=C/c1ccc(Cl)cc1)/C=C/c1ccc(Cl)cc1	16.7	14.1	10.9
O=C(/C=C/c1ccc(F)cc1)/C=C/c1ccc(F)cc1		12.5	9.35
